Rows were chosen to be rich in hits. Some 1.9% of all compounds tested hit in one or more screens of this group.
Yeast superoxide: caloric restriction mimetics inhibiting age-related superoxide in yeast; 330,000 compounds, 0.18% hits; superoxide response (% of plate mean), % at 10 µM; S. cerevisiae aged cells, superoxide DHE fluorescence; active compounds read low;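 active means superoxide response under a set limit, about three screen SD below normal, cut at about 65% in these data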;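 further: yeast aged for seven days with compound at 30 °C before DHE staining; 100% = average MFI of all compound-treated wells on the plate with controls excluded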
Rev-erbA mod: Rev-erb alpha (human) modulation | Rev-erbα–FITC-DNA binding, fluorescence polarization, 90 min | 370,000 compounds, 0.79% hits | activity, % at 10 µM | P20393;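 active means activity above about 14%, limit read from the data; passing the limit was not always enough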;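 further: 0% = DMSO wells with 35 nM protein and 100% = DMSO wells with 750 nM protein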
Rce1 inh: blocks yeast Ras-converting enzyme; 290,000 compounds, 0.27% hits; calls only; Q03530; yeast membranes, quenched prenylated peptide cleavage fluorescence; AID 2563;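 active means fall in fluorescence gain of 50% or more versus controls, with final raw signal at or below 3038400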;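 further: plate controls were neutral control wells for no effect and wells lacking membranes for full effect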
Target sequence (Q03530 whole entry, looked up): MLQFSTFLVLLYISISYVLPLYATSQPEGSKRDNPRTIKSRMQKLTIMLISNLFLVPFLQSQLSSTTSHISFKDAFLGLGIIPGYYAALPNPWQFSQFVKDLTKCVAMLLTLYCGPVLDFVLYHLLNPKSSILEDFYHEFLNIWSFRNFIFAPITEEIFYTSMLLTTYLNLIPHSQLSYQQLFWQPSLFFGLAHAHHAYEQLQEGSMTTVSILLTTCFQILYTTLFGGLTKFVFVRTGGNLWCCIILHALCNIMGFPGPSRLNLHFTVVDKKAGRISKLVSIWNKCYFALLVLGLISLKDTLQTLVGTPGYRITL
UCH37 DUB inh: inhibitors of human deubiquitinating enzyme UCH37; 330,000 compounds, 0.33% hits; Q9Y5K5; inhibition, % (test concentration not listed); purified proteasome/UCH37, Ub-AMC cleavage fluorescence;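 active means mean inhibition over replicate wells above about 20%, limit read from the data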;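 further: 0% = compound-free wells with enzyme and 100% = wells lacking proteasome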
Target sequence (Q9Y5K5 whole entry, looked up): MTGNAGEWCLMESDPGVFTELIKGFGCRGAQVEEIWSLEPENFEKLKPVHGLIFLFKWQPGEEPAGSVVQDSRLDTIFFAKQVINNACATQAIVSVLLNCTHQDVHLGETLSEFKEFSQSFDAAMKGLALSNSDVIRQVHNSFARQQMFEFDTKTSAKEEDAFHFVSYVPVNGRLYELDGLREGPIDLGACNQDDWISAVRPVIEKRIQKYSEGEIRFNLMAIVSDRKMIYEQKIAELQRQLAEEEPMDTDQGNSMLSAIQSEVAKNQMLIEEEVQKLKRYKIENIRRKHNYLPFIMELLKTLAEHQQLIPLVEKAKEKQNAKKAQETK
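System: Proteasome-associated human UCH37 deubiquitinase; Input: 0.15 nM proteasome in added enzyme buffer; Also added: Ub-AMC substrate from 1 µM stock; Incubation: 30 min compound-proteasome preincubation then 25 min substrate reaction, room temperature; Detection: fluorescence, ex 355 nm, em 460 nm; Read-out: % inhibition of Ub-AMC cleavage fluorescence; Benchmarks: no-proteasome and no-compound wells.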
MIN6 prolif: induces beta-cell replication in MIN6 cells; proliferation, % at 10 µM; MIN6 cells proliferation, ATPlite luminescence, 48 h; cells starved in 0.2% serum; 100% = growth in 10% serum; AID 2380; 330,000 compounds, 0.29% hits;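 active means compounds whose signal lies at least 3.5 SD above the mean of all wells on their plate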;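 further: 0% = DMSO-treated cells in low-serum medium and 100% = 10% serum control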
PG9 Ab binder: PG9 antibody binding by small molecule. inhibition, % at 6.7 µM. 360,000 compounds, 0.43% hits. TR-FRET gp120-PG9 antibody binding; in the data active means inhibition above about 8.5%
Rev-erbA confirm: confirmation of modulators of human Rev-erb alpha DNA binding | shares compounds with Rev-erbA mod | Rev-erb alpha FITC-DNA binding, fluorescence polarization, 90 min | activation, % at 25 µM | 3,000 compounds, 61% hits | AID 1259319;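 active means activation at or above a set limit, or at least 3 SD above the negative control mean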;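 further: 0% = 35 nM protein with DMSO and 100% = 750 nM protein high control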
RORg counter: RORgamma DNA-binding activity, dose-response counter-screen | AID 1259320 | shares compounds with Rev-erbA mod | 910 compounds, 8% hits | IC50, µM | purified RORgamma protein-FITC-DNA binding, fluorescence polarization;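 active means Compounds whose fitted half-maximal concentration for disrupting protein-DNA binding is below 10 micromolar; the record names Rev-erb in its text, so the target is in doubt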
* marks the source's active call; other numbers are inactive results; i = inactive; . = no result shown.

SMILES | Yeast superoxide | Rev-erbA mod | Rce1 inh | UCH37 DUB inh | MIN6 prolif | PG9 Ab binder | Rev-erbA confirm | others
COC(=O)[C@@]12CCCCN1[C@H](c1ccc(-c3cc(C(C)=O)cs3)cc1)[C@H]1C(=O)N(C)C(=O)[C@H]12 | 101 | 30* | i | 4 | -6 | 1 | 22*
CCOC(=O)C(=NNc1cc(Cl)ccc1Cl)N1CC(C)OC(C)C1 (stereo not given) | . | . | . | 2 | . | . | .
CC(=NNc1ccc(Cl)cc1)c1cnnc(-c2ccccc2)n1 | . | . | . | 0 | . | . | .
CN1CCN(C2=C(NS(=O)(=O)c3ccccc3)C(=O)c3ccccc3C2=O)CC1 | 168 | . | i | 12 | -7 | . | .
COc1ccc(N2CCN(C(=O)CCCCCn3c(=S)[nH]c4cc5c(cc4c3=O)OCO5)CC2)cc1 | 89 | . | i | 2 | -4 | . | .
CC(=O)c1cc(-c2ccccc2)n(CC(=O)NCc2ccc(Cl)cc2)c1C | . | 24* | . | . | . | . | 16*
CCOc1ccc(NC(=O)c2cc3c(=O)n(C)c4ccccc4c3n2C)cc1 | 110 | 41* | i | -103 | 0 | -1 | 21*
CCCCCCCCC(=O)NN=C(C)c1cccnc1 | . | . | . | 2 | . | . | .
CCCn1c(N)c(C(=O)CSc2nc3ccccc3c(=O)n2Cc2ccccc2)c(=O)[nH]c1=O | 99 | 74* | i | 8 | -5 | 1 | 61*
Cc1ccc(C=NNC(=O)c2cccc(S(=O)(=O)N3CCOCC3)c2)o1 | . | . | . | 8 | . | . | .
Cc1ccc(-n2nc3ccc(NC(=O)c4cccc([N+](=O)[O-])c4C)cc3n2)cc1 | 104 | 26* | i | 0 | -1 | 0 | 0
O=C1c2[nH]nc(-c3ccccc3O)c2C(c2ccc(F)cc2)N1CC1CCCO1 (stereo not given) | 93 | 1 | i | 5 | 0 | -1 | .
CCCCCc1nc2c(c(=O)c3ccccc3n2C)c(=O)n1Cc1ccc(OC)cc1 | 92 | 67* | i | 4 | -4 | 1 | 34* | RORg counter=>40
COc1ccc2cc(C(=O)NC3CCCCC3)c(=O)oc2c1 | . | 42* | i | -137 | . | -2 | 19*
CCOC(=O)c1nn(-c2ccc(F)cc2)c(=O)cc1OCC(=O)Nc1ccc(OCC)cc1 | 101 | 19* | i | 3 | 1 | -1 | -14
ON=C(Cc1ccccn1)c1ccccc1 | . | . | . | 7 | . | . | .
COC(=O)[C@]1(C)CCC[C@@]2(C)C3CC[C@@]4(C)C[C@]3(CCC21)CC4=NO (stereo not given in full) | 111 | 17* | . | 4 | -5 | 0 | 11
COc1ccccc1C(=O)Nc1ccc(Oc2ncnc3sc(-c4ccccc4)cc23)cc1 | 113 | 46* | i | -23 | -6 | 1 | 21*
Cc1nc(N2CCC(C)CC2)c2c(C)c(C(=O)Nc3ccc(C)c(F)c3)sc2n1 | 95 | 46* | i | -2 | -4 | -3 | 32* | RORg counter=i
CCOC(=O)c1c(C)nc2sc3c(=O)n(-c4ccc(C(C)=O)cc4)cnc3c2c1-c1ccc(OC)cc1 | 105 | 31* | i | -1 | -4 | 1 | 19*
COc1ccccc1NS(=O)(=O)c1cccc(C(=O)NN=Cc2ccc(C)o2)c1 | . | . | . | 4 | . | . | .
O=C(O)CCCN1C(=O)/C(=C\c2ccco2)SC1=S | . | 4 | i | 5 | . | -5 | .
CN(C)c1cc(-c2ccc(Cl)c(Cl)c2)oc(=O)c1Cl | 93 | 36* | i | -4 | -3 | 0 | -4
O=C(c1cccnc1)N1CCN(c2ccc([N+](=O)[O-])cc2Cl)CC1 | 115 | 1 | i | 3 | -4 | 0 | .
CC1CCCN(S(=O)(=O)c2ccc(C(=O)Nc3nnc(-c4ccco4)o3)cc2)C1 (stereo not given) | 81 | -2 | i | 5 | -6 | 1 | .
SMILES | Yeast superoxide | Rev-erbA mod | Rce1 inh | UCH37 DUB inh | MIN6 prolif | PG9 Ab binder | Rev-erbA confirm | others
COc1ccc(-n2nc(C(=O)NCC(=O)Nc3ccccn3)c3ccccc3c2=O)cc1 | 97 | 42* | i | -150 | -1 | 1 | 18*
Cc1cc(N2CCOCC2)n2nc(C)c(-c3ccc(Cl)cc3)c2n1 | 102 | 26* | i | -244 | -2 | 1 | -1
O=C(NN=Cc1cccnc1)c1ccc(NC(=O)c2ccc(F)cc2)cc1 | . | . | . | 1 | . | . | .
CN1/C(=C\C=C2/C(=O)Oc3ccccc3C2=O)C(C)(C)c2ccccc21 | 102 | 59* | i | 5 | . | -2 | 53* | RORg counter=>40
COc1ccc(C=NNC(=S)Nc2ccccc2)cc1COc1ccc(F)cc1 | . | . | . | 0 | . | . | .
O=C(O)CC1S/C(=N/N=C/c2ccccn2)NC1=O (stereo not given) | 106 | 3 | i | . | -2 | -1 | .
COc1ccc(N2CCN(C(=O)c3cc(=O)c4ccc(C)cc4o3)CC2)cc1 | 106 | -3 | i | 3 | -5 | -2 | .
CN(c1ccccc1)c1nc(N)c([N+](=O)[O-])c(Nc2ccccc2)n1 | 100 | 2 | i | 6 | -2 | -1 | .
O=C(Cc1ccccc1)NN=Cc1ccccc1OCc1ccc(Cl)cc1 | . | . | . | 2 | . | . | .
Cc1nn(-c2ccccc2)c(Cl)c1C=NNC(=O)OC(C)(C)C | . | . | . | 1 | . | . | .
COc1ccc(-c2cc(C(F)(F)F)n3ncc(C(=O)NCC4CCCO4)c3n2)cc1 (stereo not given) | . | 47* | . | -87 | . | -1 | 22*
CC(C)CSc1ncccc1-c1nc2ccccc2[nH]1 | . | 17* | . | . | . | . | 11*
Cc1cccc(Cl)c1NC(=O)N(C)c1ccccc1 | . | 16* | . | . | . | 3 | 1
Cc1ccc(-c2csc(N3CCN(CCCn4c(C(F)(F)F)nc5ccccc54)CC3)n2)cc1 | 98 | -1 | i | 4 | -6 | 1 | .
COC(=O)c1cc2c(=O)n3ccccc3nc2n(Cc2cccnc2)c1=N | 99 | . | i | -300 | -1 | . | .
CC(C)CCNC(=O)c1ccc(Cn2c(=S)[nH]c3ccccc3c2=O)cc1 | 84 | 29* | i | 1 | 3 | 4 | 26*
O=C(O)CN1C(=O)/C(=C\c2cn(CC(=O)N3CCOCC3)c3ccccc23)SC1=S | 95 | 39* | i | 24* | -3 | -17 | 39* | RORg counter=>40
Cc1cc(C)n(C(=O)C(C#N)=NNc2ccccc2[N+](=O)[O-])n1 | . | . | . | 8 | . | . | .
CNC(=O)c1ccsc1NC(=O)c1sc2ccccc2c1Cl | 110 | 96* | i | . | 0 | -1 | 72* | RORg counter=>40

Screening data: PubChem BioAssay, several laboratories
